# Measurements from ChEMBL document CHEMBL5724801, “EUbOPEN Chemogenomics Library - Multiplex” (2024).
# Values joined by “and” are separate entries in the source; they are usually repeats but may differ in a detail not shown here. Equal values may be shown once.
# Tested on: U2OS
# Assay: Multiplex assay against U2OS
# Type: toxicity, cell-based
# Settings: human
# Summary of the method: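 Hoechst33342, BioTracker Green Microtubule Cytoskeleton Dye, MitoTracker Red and Annexin V Alexa Fluor 680 were added to live cells at seeding, and imaging on a CQ1 microscope at 37°C and 5% CO2 followed compound addition. Gating by CellPathfinder machine learning separated cells into Hoechst high-intensity objects or normal cells, then normal cells into healthy, pyknosed or fragmented nuclei, then pyknosed cells into mitotic or apoptotic. Per cents of healthy-nucleus cells are reported for the tubulin, mitochondrial-mass and membrane-permeability phenotypes.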
# [1] = 12 h, 1 µM, compound concentration 1 uM
# [2] = 12 h, 10 µM, compound concentration 10 uM
# [3] = 24 h, 1 µM, compound concentration 1 uM
# [4] = 24 h, 10 µM, compound concentration 10 uM
# [5] = 48 h, 1 µM, compound concentration 1 uM
# [6] = 48 h, 10 µM, compound concentration 10 uM
smiles,measurement,setting,value
Cc1cnc(-c2cc(N3CCN(C(=O)CCS(C)(=O)=O)CC3)ncc2Cl)c(C)c1,Population Apoptotic (%),[1],86% and 100%
same,Population Fragmented Nuclei (%),[1],37% and 18%
same,Population Healthy Nuclei (%),[1],54% and 73%
same,Population Hoechst High Intensity Objects (%),[1],2% and 1%
same,Population Membrane Permeable-Phenotype (%),[1],10%
same,Population Mitochondria Different-Phenotype (%),[1],1% and 7%
same,Population Mitotic Cells (%),[1],13% and 0%
same,Population Normal (%),[1],97% and 98%
same,Population Pyknosed Nuclei (%),[1],8%
same,Population Tubulin-Different-Phenotype (%),[1],2% and 7%
same,Total Cell Count,[1],183 and 111
same,Population Apoptotic (%),[2],85% and 75%
same,Population Fragmented Nuclei (%),[2],24% and 17%
same,Population Healthy Nuclei (%),[2],67% and 73%
same,Population Hoechst High Intensity Objects (%),[2],1%
same,Population Mitochondria Different-Phenotype (%),[2],3% and 7%
same,Population Mitotic Cells (%),[2],14% and 25%
same,Population Normal (%),[2],98%
same,Population Pyknosed Nuclei (%),[2],8% and 9%
same,Total Cell Count,[2],258 and 88
same,Population Apoptotic (%),[3],80% and 90%
same,Population Fragmented Nuclei (%),[3],30% and 17%
same,Population Healthy Nuclei (%),[3],62% and 75%
same,Population Hoechst High Intensity Objects (%),[3],2%
same,Population Membrane Permeable-Phenotype (%),[3],5% and 8%
same,Population Mitochondria Different-Phenotype (%),[3],3% and 5%
same,Population Mitotic Cells (%),[3],20% and 10%
same,Population Normal (%),[3],97%
same,Population Pyknosed Nuclei (%),[3],6% and 7%
same,Population Tubulin-Different-Phenotype (%),[3],2% and 8%
same,Total Cell Count,[3],220 and 136
same,Population Apoptotic (%),[4],80% and 85%
same,Population Fragmented Nuclei (%),[4],20% and 21%
same,Population Healthy Nuclei (%),[4],74% and 64%
same,Population Hoechst High Intensity Objects (%),[4],2% and 0%
same,Population Mitochondria Different-Phenotype (%),[4],2% and 1%
same,Population Mitotic Cells (%),[4],20% and 14%
same,Population Normal (%),[4],97% and 99%
same,Population Pyknosed Nuclei (%),[4],4% and 13%
same,Population Tubulin-Different-Phenotype (%),[4],0% and 7%
same,Total Cell Count,[4],309 and 103
same,Population Apoptotic (%),[5],78% and 95%
same,Population Fragmented Nuclei (%),[5],29% and 15%
same,Population Healthy Nuclei (%),[5],63% and 73%
same,Population Hoechst High Intensity Objects (%),[5],0% and 1%
same,Population Membrane Permeable-Phenotype (%),[5],3% and 4%
same,Population Mitochondria Different-Phenotype (%),[5],2% and 5%
same,Population Normal (%),[5],99% and 98%
same,Population Pyknosed Nuclei (%),[5],7% and 10%
same,Population Tubulin-Different-Phenotype (%),[5],1% and 3%
same,Total Cell Count,[5],325 and 184
same,Population Apoptotic (%),[6],94% and 100%
same,Population Fragmented Nuclei (%),[6],11% and 22%
same,Population Healthy Nuclei (%),[6],80% and 71%
same,Population Hoechst High Intensity Objects (%),[6],1% and 3%
same,Population Membrane Permeable-Phenotype (%),[6],4% and 13%
same,Population Mitochondria Different-Phenotype (%),[6],2% and 7%
same,Population Mitotic Cells (%),[6],5% and 0%
same,Population Normal (%),[6],98% and 96%
same,Population Pyknosed Nuclei (%),[6],7% and 5%
same,Population Tubulin-Different-Phenotype (%),[6],2% and 7%
COc1cc(NC(=O)CCN2CCC(OC(=O)Nc3ccccc3-c3ccccc3)CC2)c(Cl)cc1CNC[C@H](O)c1ccc(O)c2[nH]c(=O)ccc12 [BATEFENTEROL],Population Apoptotic (%),[1],68% and 85%
same,Population Fragmented Nuclei (%),[1],29% and 14%
same,Population Healthy Nuclei (%),[1],49% and 78%
same,Population Hoechst High Intensity Objects (%),[1],4% and 1%
same,Population Membrane Permeable-Phenotype (%),[1],5% and 9%
same,Population Mitochondria Different-Phenotype (%),[1],5% and 6%
same,Population Mitotic Cells (%),[1],31% and 14%
same,Population Normal (%),[1],95% and 98%
same,Population Pyknosed Nuclei (%),[1],21% and 7%
same,Population Tubulin-Different-Phenotype (%),[1],4% and 7%
same,Total Cell Count,[1],159 and 98
same,Population Apoptotic (%),[2],72% and 88%
same,Population Fragmented Nuclei (%),[2],37% and 18%
same,Population Healthy Nuclei (%),[2],44% and 59%
same,Population Hoechst High Intensity Objects (%),[2],6% and 7%
same,Population Membrane Permeable-Phenotype (%),[2],60% and 57%
same,Population Mitochondria Different-Phenotype (%),[2],67% and 95%
same,Population Mitotic Cells (%),[2],27% and 11%
same,Population Normal (%),[2],93% and 92%
same,Population Pyknosed Nuclei (%),[2],18% and 22%
same,Population Tubulin-Different-Phenotype (%),[2],75% and 97%
same,Total Cell Count,[2],196 and 82
same,Population Apoptotic (%),[3],74% and 100%
same,Population Fragmented Nuclei (%),[3],27% and 12%
same,Population Healthy Nuclei (%),[3],55% and 75%
same,Population Hoechst High Intensity Objects (%),[3],2% and 1%
same,Population Membrane Permeable-Phenotype (%),[3],9% and 5%
same,Population Mitochondria Different-Phenotype (%),[3],9% and 6%
same,Population Mitotic Cells (%),[3],25% and 0%
same,Population Normal (%),[3],97% and 98%
same,Population Pyknosed Nuclei (%),[3],17% and 11%
same,Population Tubulin-Different-Phenotype (%),[3],5% and 2%
same,Total Cell Count,[3],182 and 103
same,Population Apoptotic (%),[4],79% and 73%
same,Population Fragmented Nuclei (%),[4],38% and 29%
same,Population Healthy Nuclei (%),[4],38% and 42%
same,Population Hoechst High Intensity Objects (%),[4],4% and 9%
same,Population Membrane Permeable-Phenotype (%),[4],32% and 52%
same,Population Mitochondria Different-Phenotype (%),[4],59% and 91%
same,Population Mitotic Cells (%),[4],20% and 26%
same,Population Normal (%),[4],95% and 90%
same,Population Pyknosed Nuclei (%),[4],22% and 27%
same,Population Tubulin-Different-Phenotype (%),[4],44% and 91%
same,Total Cell Count,[4],199 and 93
same,Population Apoptotic (%),[5],82% and 85%
same,Population Fragmented Nuclei (%),[5],26% and 17%
same,Population Healthy Nuclei (%),[5],54% and 64%
same,Population Hoechst High Intensity Objects (%),[5],3% and 4%
same,Population Membrane Permeable-Phenotype (%),[5],3%
same,Population Mitochondria Different-Phenotype (%),[5],5% and 1%
same,Population Mitotic Cells (%),[5],17% and 14%
same,Population Normal (%),[5],96% and 95%
same,Population Pyknosed Nuclei (%),[5],19% and 17%
same,Population Tubulin-Different-Phenotype (%),[5],3% and 1%
same,Total Cell Count,[5],242 and 123
same,Population Apoptotic (%),[6],92% and 94%
same,Population Fragmented Nuclei (%),[6],41% and 29%
same,Population Healthy Nuclei (%),[6],39% and 32%
same,Population Hoechst High Intensity Objects (%),[6],6% and 10%
same,Population Membrane Permeable-Phenotype (%),[6],31% and 38%
same,Population Mitochondria Different-Phenotype (%),[6],43% and 70%
same,Population Mitotic Cells (%),[6],7% and 5%
same,Population Normal (%),[6],93% and 89%
same,Population Pyknosed Nuclei (%),[6],18% and 37%
same,Population Tubulin-Different-Phenotype (%),[6],23% and 48%
same,Total Cell Count,[6],221 and 105
Cc1cc(NC(=O)NCCN2CCC(O)(Cc3ccccc3)CC2)c2ccccc2n1 [PALOSURAN],Population Apoptotic (%),[1],80% and 71%
same,Population Fragmented Nuclei (%),[1],27% and 19%
same,Population Healthy Nuclei (%),[1],65% and 71%
same,Population Hoechst High Intensity Objects (%),[1],1% and 0%
same,Population Membrane Permeable-Phenotype (%),[1],4% and 2%
same,Population Mitochondria Different-Phenotype (%),[1],2% and 0%
same,Population Mitotic Cells (%),[1],20% and 28%
same,Population Normal (%),[1],98% and 100%
same,Population Pyknosed Nuclei (%),[1],6% and 9%
same,Population Tubulin-Different-Phenotype (%),[1],1%
same,Total Cell Count,[1],220 and 145
same,Population Apoptotic (%),[2],72% and 66%
same,Population Fragmented Nuclei (%),[2],30% and 17%
same,Population Healthy Nuclei (%),[2],59% and 70%
same,Population Hoechst High Intensity Objects (%),[2],3%
same,Population Membrane Permeable-Phenotype (%),[2],6% and 12%
same,Population Mitochondria Different-Phenotype (%),[2],1% and 2%
same,Population Mitotic Cells (%),[2],28% and 33%
same,Population Normal (%),[2],96%
same,Population Pyknosed Nuclei (%),[2],9% and 11%
same,Population Tubulin-Different-Phenotype (%),[2],1% and 8%
same,Total Cell Count,[2],266 and 107
same,Population Apoptotic (%),[3],94% and 66%
same,Population Fragmented Nuclei (%),[3],26% and 17%
same,Population Healthy Nuclei (%),[3],66% and 74%
same,Population Hoechst High Intensity Objects (%),[3],1%
same,Population Membrane Permeable-Phenotype (%),[3],3% and 7%
same,Population Mitochondria Different-Phenotype (%),[3],3% and 7%
same,Population Normal (%),[3],98%
same,Population Pyknosed Nuclei (%),[3],6% and 8%
same,Population Tubulin-Different-Phenotype (%),[3],2% and 3%
same,Total Cell Count,[3],276 and 173
same,Population Apoptotic (%),[4],92% and 75%
same,Population Fragmented Nuclei (%),[4],26% and 19%
same,Population Healthy Nuclei (%),[4],65% and 74%
same,Population Hoechst High Intensity Objects (%),[4],3%
same,Population Membrane Permeable-Phenotype (%),[4],4% and 11%
same,Population Mitochondria Different-Phenotype (%),[4],0% and 1%
same,Population Normal (%),[4],96%
same,Population Pyknosed Nuclei (%),[4],8% and 6%
same,Population Tubulin-Different-Phenotype (%),[4],2% and 5%
same,Total Cell Count,[4],297 and 129
same,Population Apoptotic (%),[5],96% and 84%
same,Population Fragmented Nuclei (%),[5],25% and 15%
same,Population Healthy Nuclei (%),[5],68% and 73%
same,Population Hoechst High Intensity Objects (%),[5],1% and 3%
same,Population Membrane Permeable-Phenotype (%),[5],5% and 7%
same,Population Mitochondria Different-Phenotype (%),[5],3% and 5%
same,Population Normal (%),[5],98% and 97%
same,Population Pyknosed Nuclei (%),[5],6% and 11%
same,Population Tubulin-Different-Phenotype (%),[5],3% and 4%
same,Total Cell Count,[5],411 and 233
same,Population Apoptotic (%),[6],97% and 89%
same,Population Fragmented Nuclei (%),[6],20% and 16%
same,Population Healthy Nuclei (%),[6],70% and 72%
same,Population Hoechst High Intensity Objects (%),[6],1%
same,Population Membrane Permeable-Phenotype (%),[6],5% and 7%
same,Population Mitochondria Different-Phenotype (%),[6],2% and 4%
same,Population Mitotic Cells (%),[6],2% and 10%
same,Population Normal (%),[6],98%
same,Population Pyknosed Nuclei (%),[6],9% and 10%
same,Population Tubulin-Different-Phenotype (%),[6],2% and 1%
same,Total Cell Count,[6],421 and 180
